The target of data set [1] is T1, recombinant Bauhinia forficata lectin (BfL) (Bauhinia forficata, UniProt P86993).
T1 sequence (P86993 1-233): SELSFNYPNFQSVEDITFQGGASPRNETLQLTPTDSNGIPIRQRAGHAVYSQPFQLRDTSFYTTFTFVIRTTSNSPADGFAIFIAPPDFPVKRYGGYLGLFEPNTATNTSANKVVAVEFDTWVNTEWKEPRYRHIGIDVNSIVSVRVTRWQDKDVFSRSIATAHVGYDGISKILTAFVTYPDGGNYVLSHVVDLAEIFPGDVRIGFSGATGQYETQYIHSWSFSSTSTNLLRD
Kind of data set: glyco-antigen microarray binding of BfL, apparent Kd. Particulars: for RFUmax: carbohydrate array, maximum signal of the binding curve. Put shortly:
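His6-tagged lectin expressed in E. coli, refolded from inclusion bodies, and gel-filtered in 50 mM Hepes pH 7.5, 150 mM NaCl. Glycans on BSA or HSA (neoglycoproteins), some at high and low density. Arrays blocked overnight at 4 °C in 3% BSA TBS. Lectin dilutions in 1% BSA TBS with 2 mM CaCl2 and 0.05% Tween-20, duplicate wells, 2 h at 37 °C. Detected with anti-His then DyLight549 anti-mouse IgG. Fluorescence averaged, log2-transformed, apparent Kd fitted from binding curves.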

Data set [2] concerns the target T2, Ac-A-Tn(Thr)-S-G - 05.
T2 sequence (peptide, N-terminal acetyl; Tn (GalNAc α-linked) on the second residue (Thr)): ATSG
The experiment in a line: peptide or protein array.

In data set [3] the target is T3, Ac-S-Thr(F1α)-S-G - 18.
T3 sequence (peptide, N-terminal acetyl; F1α (Galβ1-4GlcNAcβ1-6GalNAcα1-) on the second residue (Thr)): STSG
Kind of data set: peptide or protein array.

Data set [4] addresses T4, Ac-S-Tn(Ser)-S-G - 22.
T4 sequence (peptide, N-terminal acetyl; Tn (GalNAc α-linked) on the second residue (Ser)): SSSG
Kind of data set: peptide or protein array.

The target in data set [5] is T5, Ac-S-Tn(Ser)-S-G - 04.
T5 sequence (peptide, N-terminal acetyl; Tn (GalNAc α-linked) on the second residue (Ser)): SSSG
Kind of data set: peptide or protein array.

Data set [6] concerns the target T6, Ac-S-Ser(core 5)-S-G-18.
T6 sequence (peptide, N-terminal acetyl; core 5 (GalNAcα1-3GalNAcα1-) on the second residue (Ser)): SSSG
The experiment in a line: peptide or protein array.

The target in data set [7] is T7, Ac-S-Tn(Thr)-S-G - 04.
T7 sequence (peptide, N-terminal acetyl; Tn (GalNAc α-linked) on the second residue (Thr)): STSG
Kind of data set: peptide or protein array.

Data set [8] has as its target all forms of the Tn antigen (Tn glycopeptides, 55 array components). Kind of data set: peptide or protein array.
Data set [9] concerns the target ovine submaxillary mucin (ovine). Kind of data set: peptide or protein array.
Data set [10] concerns human erythrocytes originating from all blood types. The note with it: natural BfL from seeds; cited from earlier work.
The subject of data set [11] is melanoma LOX IMVI cell line. The experiment in a line: NCI-60 One Dose Assay. Format: cell-based, human. Particulars: 1.85 μM, SRB assay, 5% serum, average of two experiments. In short, it runs like this:
(§1)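 Recombinant His-tagged test lectin, refolded from E. coli inclusion bodies, was gel-filtered into 50 mM Hepes pH 7.5, 150 mM NaCl before use. NCI DTP ran a one-dose screen at 1.85 μM following its published protocols. Read-out was SRB colorimetric total protein in non-lysed cells. Growth percent is relative to drug-free medium, averaged over two experiments.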
A general note: Sulforhodamine B stains cellular protein and so reports cell mass.

Data set [12] can be described thus: solubility of recombinant BfL. Format: physicochemical. In short, it runs like this:
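Recombinant His6-tagged lectin was expressed in bacteria, recovered from inclusion bodies and refolded at 5 °C. It was then dialysed overnight against 50 mM Tris-HCl pH 7.5, 0.2 M NaCl, 1 mM CaCl2, and concentrated to 8-10 mg/ml at room temperature for storage at −80 °C. The preceding purification and refolding steps were run at 5 °C.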

Data set [13] has as its system rabbit erythrocytes. The note with it: natural BfL from seeds; cited from earlier work.
Data set [14] has as its system human cancer cell lines of the NCI-60 panel. Kind of data set: NCI-60 Human Tumor Cell Lines Screen, One Dose Assay. Format: cell-based. The note with it: 1.85 μM. In short, it runs like this: as §1
For data set [15], the system named is normal and several types of cancer cells. Particulars: natural BfL from seeds; cited from earlier work.
Data set [16] concerns MCF7 human breast cancer cell line. Particulars: natural BfL from seeds; after 72 hours at 2.5 µM; cited from earlier work.
The target of data set [17] is T8, recombinant Bauhinia forficata lectin (BfL-His6) (Bauhinia forficata, UniProt P86993 1-233).
T8 sequence: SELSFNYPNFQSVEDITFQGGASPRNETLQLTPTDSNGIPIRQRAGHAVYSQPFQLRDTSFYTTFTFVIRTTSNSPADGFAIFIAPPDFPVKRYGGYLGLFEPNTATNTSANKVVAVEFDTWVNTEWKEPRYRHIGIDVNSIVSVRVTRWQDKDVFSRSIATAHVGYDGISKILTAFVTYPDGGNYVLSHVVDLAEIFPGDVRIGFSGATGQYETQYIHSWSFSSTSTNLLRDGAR
The experiment in a line: peptide or protein array.

The values that follow come from paper PMC6257985 (The FEBS journal, 2017).

Where no end group is shown, it is not given here. The star is where a group is joined. αGalNAc = CC(=O)N[C@@H]1[C@@H](O)[C@@H](O)[C@@H](CO)O[C@@H]1*

For “-G-V-T-S-A-P-D-T-R-P-A-P-G-S- Tn(Thr)-A-P-P-A (GVTSAPDTRPAPGST(αGalNAc)APPA; also: conjugated to albumin carrier (BSA or HSA)) [Muc1-Tn15]”, in [1], the RFUmax is recorded as 17917 RFU.
Still for that read-out and setting: to “Ac-S-Tn(Ser)-V-G-13: Tn glycopeptide on BSA or HSA, array component (Ac-SS(αGalNAc)VG; also: on BSA or HSA carrier)” belongs 17255 RFU; to “AzHex-P-D-Tn(Thr)-R-P-NH2-07: Tn glycopeptide on BSA or HSA, array component (AzHex-PDT(αGalNAc)RP-NH2; also: on BSA or HSA carrier)”, 15559 RFU; to GalNAcα1-3(Fucα1-2)Gal [BG-A -19], 15700 RFU.
Turning to GalNAcα1-3Gal [GalNAcα1-3Gal - 17], in data set [1], the “binding of BfL on glycan microarray (in words)” value (shortened to “binding of BfL”) was “strong binding” and the RFUmax is reported as 17826 RFU.
As to “GalNAcα1-3GalNAcα1-Ser (Ac-SSSG; not fully specified (residue 2); also: on BSA or HSA carrier) [Ac-S-Ser(core 5)-S-G-18]”, in data set [1], the “binding of BfL” value was “good binder” and the RFUmax was 18580 RFU.
The corresponding values for “GalNAcα1-3GalNAcβ1-3Galα1-4Galβ [Forssman Tetra-BSA - 13]” are “strong binding” and 18518 RFU.
In the case of GalNAcα1-6Galβ [GalNAcα1-6Galβ - 22], in data set [1], the “binding of BfL” value was “strong binding” and the RFUmax came out at 19055 RFU.
For the molecule GalNAcβ1-3Galα1-3Galβ [iGb4], the “binding of BfL” value in data set [1] is on record as “strong binding”.
For the molecule “GalNAcβ1-3Galα1-4Galβ1-4GlcNAcβ [Gb4 - 09]”, in data set [1], the “binding of BfL” value is reported as “strong binding” and the RFUmax is 14003 RFU. In addition, in [1] (read-out: App Kd, apparent Kd, multivalent avidity on carbohydrate array), the Kd was 0.68 nM.
Take GalNAcβ1-4Galβ [GA2di - 37]: in data set [1], the “binding of BfL” value is on record as “strong binding” and the RFUmax worked out at 17241 RFU.
Take GalNAcβ1-4GlcNAcβ [LDN-Sp - 14]: in [1], the “binding of BfL” value is reported as “strong binding” and the RFUmax stood at 18291 RFU.
Turning to “Galβ1-4GlcNAcβ1-6GalNAcα1-Thr (Ac-ST(Galβ1‑4GlcNAcβ1‑6GalNAcα1)SG; also: on BSA or HSA carrier) [Ac-S-Thr(F1α)-S-G - 18]”, the RFUmax in [1] was 17214 RFU.

B1: recombinant Bauhinia forficata lectin (BfL-His6) (natural protein)
chain: SELSFNYPNFQSVEDITFQGGASPRNETLQLTPTDSNGIPIRQRAGHAVYSQPFQLRDTSFYTTFTFVIRTTSNSPADGFAIFIAPPDFPVKRYGGYLGLFEPNTATNTSANKVVAVEFDTWVNTEWKEPRYRHIGIDVNSIVSVRVTRWQDKDVFSRSIATAHVGYDGISKILTAFVTYPDGGNYVLSHVVDLAEIFPGDVRIGFSGATGQYETQYIHSWSFSSTSTNLLRDGAR
On to B1, for which the Kd stood at 0.63 nM in data set [2]; 2.51 nM in data set [3]; 0.65 nM in [4]; 0.75 nM in data set [5]; 1.02 nM in data set [6]; 0.71 nM in [7]. Further, the figures for the Kd in data set [8] and in [9] were 0.4 to 1.2 nM and 10.7 nM, respectively.

B2: BfL: recombinant Bauhinia forficata lectin expressed in E. coli and refolded, non-glycosylated, C-terminal His6 tag, dimeric (protein)
chain: SELSFNYPNFQSVEDITFQGGASPRNETLQLTPTDSNGIPIRQRAGHAVYSQPFQLRDTSFYTTFTFVIRTTSNSPADGFAIFIAPPDFPVKRYGGYLGLFEPNTATNTSANKVVAVEFDTWVNTEWKEPRYRHIGIDVNSIVSVRVTRWQDKDVFSRSIATAHVGYDGISKILTAFVTYPDGGNYVLSHVVDLAEIFPGDVRIGFSGATGQYETQYIHSWSFSSTSTNLLRDGAR
modifications: left off: His6, C-terminal, kept
What is called solubility is the dissolved amount per volume that the medium holds. B2: the “concentration that agglutinates erythrocytes” value in [10] and in data set [13] was no less than 1 µg/mL in each case. In addition, the growth inhibition entry in data set [11] is on record as “over 95%”. The “solubility (in words)” value in [12] (5 °C, compared with room temperature) is reported as “decreases”. Further, the solubility in data set [12] (room temperature) is 8000 to 10000 µg/mL. Besides, the cytotoxic effects entry in data set [14] was “No cytotoxic effects”. In [14] (observed for five cell lines of different cancers), the “growth inhibition, strong effect, five cell lines” value was greater than 50%. In addition, the “cell lines not inhibited” value in [14] (share of the cell lines of the panel) is “About 50%”. Moreover, in [15], the “cytotoxicity (in words)” value is reported as “non-cytotoxic”. Further, in [16], the inhibition of viability is recorded as 35%.

B3: Ac-A-P-G-S-Tn(Thr)-A-P-P-A-G-03 (peptide)
peptide: Ac-APGST(αGalNAc)APPAG
Take B3: in [17], the Kd stood at 0.65 nM.

B4: AzHex-P-D-Tn(Thr)-R-P-NH2-07 (peptide)
peptide: AzHex-PDT(αGalNAc)RP-NH2
Consider B4, for which the Kd in data set [17] came out at 1.25 nM.
